IDH1 R132H inh: inhibitors of IDH1 R132H reductase, primary screen, biochemical, plate reader, single point; AID 624101, 2012; Isocitrate dehydrogenase [NADP] cytoplasmic (Homo sapiens), O75874; 0.18% of 70,000 active; inhibition, % at 10 µM; diaphorase/resazurin fluorescence, 60 min; in the data active = inhibition above about 34%; inconclusive = no clear call, values can overlap the other calls; inactive = below about 11%
Target sequence (O75874 whole entry R132H): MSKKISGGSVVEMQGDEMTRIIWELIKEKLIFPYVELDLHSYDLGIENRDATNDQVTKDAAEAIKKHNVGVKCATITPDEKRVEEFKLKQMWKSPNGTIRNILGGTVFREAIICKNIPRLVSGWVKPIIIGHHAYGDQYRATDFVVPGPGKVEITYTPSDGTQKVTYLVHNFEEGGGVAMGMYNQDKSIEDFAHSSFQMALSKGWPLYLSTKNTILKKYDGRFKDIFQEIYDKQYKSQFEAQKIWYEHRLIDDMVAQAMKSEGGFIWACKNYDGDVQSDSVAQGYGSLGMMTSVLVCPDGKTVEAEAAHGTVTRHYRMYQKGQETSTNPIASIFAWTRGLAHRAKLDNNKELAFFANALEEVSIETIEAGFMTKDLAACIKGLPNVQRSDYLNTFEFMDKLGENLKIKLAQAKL
T cruzi growth-1: T. cruzi intracellular proliferation inhibitors, primary screen, cell-based, beta-gal Tulahuen parasites, NIH3T3 host, luminescence. T. cruzi beta-gal in NIH3T3, GalScreen luminescence, 90 h. inhibition, % at 8.34 µM. 5.9% of 77,000 active;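 active = mean inhibition above about 93%, with at least 55% of replicates each passing it, limit read from the data, passing the limit was not always enough; inconclusive = only one of those two conditions holds; inactive = neither condition holds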
KDM4C inh: inhibitors of GASC-1 (KDM4C) histone demethylase, primary screen, biochemical, single concentration HTS; AID 720574, 2013; inhibition, % at 12.5 µM; 0.15% of 96,000 active; GST-KDM4C 2-372, H3K9me3 peptide, LANCE TR-FRET; Lysine-specific demethylase 4C (Homo sapiens), Q9H3R0;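 active = mean replicate inhibition above about 25%, with at least 55% of replicates also reaching it, limit read from the data, passing the limit was not always enough; inconclusive = only one of those two conditions met; inactive = neither condition met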
Target sequence (Q9H3R0 2-372 limits assumed): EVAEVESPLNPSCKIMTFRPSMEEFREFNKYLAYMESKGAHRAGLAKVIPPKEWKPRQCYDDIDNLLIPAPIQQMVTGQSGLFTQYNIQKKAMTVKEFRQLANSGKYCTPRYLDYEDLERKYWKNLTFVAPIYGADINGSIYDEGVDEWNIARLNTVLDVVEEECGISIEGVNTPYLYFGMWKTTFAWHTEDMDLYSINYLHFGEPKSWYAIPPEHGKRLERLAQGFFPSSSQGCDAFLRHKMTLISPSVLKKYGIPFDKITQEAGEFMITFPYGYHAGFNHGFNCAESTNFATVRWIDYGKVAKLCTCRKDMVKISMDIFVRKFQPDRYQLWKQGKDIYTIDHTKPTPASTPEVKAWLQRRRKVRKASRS
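Test system: N-terminal GST-fused human GASC-1 (KDM4C) fragment, residues 2-372; quantity: GASC-1 enzyme at 10 nM final in reaction; dosing: single dose; schedule: 30 min demethylation and 1 h detection at room temperature; signal: LANCE TR-FRET, excitation 340 nm, emissions 618 and 671 nm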
T cruzi growth-2: T. cruzi intracellular proliferation inhibitors, confirmation, cell-based, NIH3T3 host, beta-gal parasite, luminescence, cherry-pick; T. cruzi beta-gal in NIH3T3, GalScreen luminescence, 90 h; shares compounds with T cruzi growth-1; inhibition, % at 8.35 µM; AID 651739, 2012; 72% of 5,600 active;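 active = mean replicate inhibition above about 95% and at least 55% of replicates individually reaching it, limit read from the data; inconclusive = only one of the two criteria is met; inactive = neither criterion is met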
T cruzi growth-3: inhibitors of intracellular T. cruzi replication, confirmation, NIH3T3 host cells, beta-gal parasites, cherry-pick, set 2; shares compounds with T cruzi growth-1; T. cruzi beta-gal in NIH3T3, GalScreen luminescence, 90 h; inhibition, % at 2.09 µM; 21% of 5,600 active; AID 651740, 2012;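 active = mean inhibition above about 95%, with at least 55% of replicates also reaching it, limit read from the data; inconclusive = meets just one of the two conditions; inactive = meets neither condition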
NIH3T3 tox: cytotoxicity in mouse NIH/3T3 fibroblasts, confirmation, cytotoxicity control for T. cruzi proliferation inhibitor project, cell-based, cherry-pick, single point; shares compounds with T cruzi growth-1; NIH/3T3 viability, CellTiter-Glo ATP luminescence, 90 h; cytotoxicity (signal decrease), % at 8.35 µM; 14% of 5,600 active; AID 651742, 2012;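 active = mean signal decrease across replicates above about 35% based on untreated-well scatter, with enough replicates individually passing, limit read from the data; inconclusive = no rule stated though some were filed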
3T3 cytotox 2: NIH/3T3 fibroblast cytotoxicity, confirmation, cytotoxicity control, cell-based, cherry-pick, single point, set 2. shares compounds with T cruzi growth-1. NIH/3T3 viability, CellTiter-Glo ATP luminescence, 90 h. inhibition, % at 24.9 µM. 56% of 5,600 active;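 active = mean loss of cell viability signal at or above a set limit, and enough replicates individually reaching it; inconclusive = meets only the mean limit or only the replicate share; inactive = meets neither condition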
Large screens that a line does not name were inactive (follow-up assays come after a bar, where shown). Many of the other results were omitted from the sample, so hits are more common in it than they were.

COc1ccc(-c2cnc3c(c2)C(=O)N([C@@H](C)CO)C[C@H](C)[C@H](CN(C)C(=O)CN(C)C)O3)cc1	none
CC(C)C#Cc1ccc2c(c1)O[C@H](CN(C)C(=O)c1ccccc1)[C@@H](C)CN([C@@H](C)CO)S2(=O)=O	none
C[C@@H]1CN([C@@H](C)CO)S(=O)(=O)c2ccc(C#Cc3ccccn3)cc2O[C@@H]1CN(C)Cc1ccc(F)cc1	T cruzi growth-1 99.9 | T cruzi growth-2 106.8 | T cruzi growth-3 inactive | NIH3T3 tox 38.0 | 3T3 cytotox 2 inactive
COc1ccc(NC(=O)N(C)C[C@H]2Oc3cc(C#CCC(C)C)ccc3S(=O)(=O)N([C@H](C)CO)C[C@@H]2C)cc1	none
C[C@H]1CCCCO[C@H](CN(C)Cc2ccccc2)[C@@H](C)CN([C@@H](C)CO)C(=O)c2cc(N(C)C)ccc2O1	none
O=C(c1ccc([N+](=O)[O-])cc1)n1nc(-c2ccc(Cl)cc2)nc1NCc1ccco1	none (no result: T cruzi growth-1, KDM4C inh)
C[C@@H]1CN([C@@H](C)CO)C(=O)c2cccc(NC(=O)C3CC3)c2O[C@H]1CN(C)Cc1ccc(C(=O)Nc2ccccc2N)cc1	T cruzi growth-1 99 | T cruzi growth-2 106 | T cruzi growth-3 inactive | NIH3T3 tox inactive | 3T3 cytotox 2 inactive
C[C@@H]1CCCCO[C@@H](CN(C)C(=O)Nc2ccccc2)[C@H](C)CN([C@H](C)CO)C(=O)c2cc(NC(=O)Nc3ccccc3)ccc2O1	T cruzi growth-1 99 | T cruzi growth-2 108 | T cruzi growth-3 inactive | NIH3T3 tox inactive | 3T3 cytotox 2 inactive
O=C(NCC1CC1)[C@@H]1[C@@H](CO)[C@@H]2Cn3c(ccc(-c4cccnc4)c3=O)[C@H]1N2C(=O)C1CCC1	none (no result: IDH1 R132H inh)
C[C@@H]1CN([C@H](C)CO)C(=O)c2cccc(NC(=O)NC3CCCCC3)c2O[C@@H]1CN(C)Cc1ccc(C(=O)Nc2ccccc2N)cc1	none (no result: IDH1 R132H inh)
Cc1ccccc1NC(=O)CSc1ncnc2scc(-c3ccc(Cl)cc3)c12	none (no result: T cruzi growth-1, KDM4C inh)
CN(C)C(=O)c1cccc(-c2ccc([C@@H]3[C@@H](CO)N(C(=O)C4CCCC4)[C@H]3C#N)cc2)c1	none (no result: IDH1 R132H inh, T cruzi growth-1)
C[C@H]1CN([C@@H](C)CO)C(=O)c2cc(N(C)C)ccc2O[C@H]1CN(C)CC1CCCCC1	none
Cc1ccccc1-c1ccc2c(c1)O[C@@H](CN(C)C(=O)Nc1ccccc1)[C@@H](C)CN([C@H](C)CO)S2(=O)=O	none
C[C@@H]1CN([C@H](C)CO)C(=O)c2cc(C3=CCCC3)cnc2O[C@@H]1CN(C)Cc1cccnc1	none (no result: T cruzi growth-1)
O=C(c1cccnc1)N1CC(=O)N2[C@H](CO)[C@@H](c3ccc(-c4ccccc4F)cc3)[C@H]2C1	none (no result: IDH1 R132H inh, T cruzi growth-1)
O=C(C[C@@H]1CC[C@@H]2NC[C@H](O)COC[C@H]2O1)NCc1ccc2c(c1)OCO2	none (no result: IDH1 R132H inh)
C[C@@H]1CN([C@H](C)CO)C(=O)c2cccc(NS(=O)(=O)c3cccs3)c2O[C@H]1CN(C)Cc1ccc(C(=O)Nc2ccccc2N)cc1	none (no result: T cruzi growth-1)
CCc1cnc(N2[C@H](CO)[C@@H](c3ccc(C#Cc4ccccc4F)cc3)[C@@H]2C#N)s1	T cruzi growth-1 103 (no result: IDH1 R132H inh) | T cruzi growth-2 96 | T cruzi growth-3 111 | NIH3T3 tox inactive | 3T3 cytotox 2 85
C[C@@H]1CCCCO[C@@H](CN(C)Cc2ccccc2)[C@@H](C)CN([C@H](C)CO)C(=O)c2cc(NC(=O)Nc3ccc(C(F)(F)F)cc3)ccc2O1	T cruzi growth-1 inconclusive (no result: IDH1 R132H inh) | T cruzi growth-2 inactive | T cruzi growth-3 115 | NIH3T3 tox inactive | 3T3 cytotox 2 inactive
C[C@H](CO)N1C[C@H](C)[C@H](CN(C)C(=O)CC2CC2)Oc2cc(C#CCC3CCCC3)ccc2S1(=O)=O	T cruzi growth-1 121 | T cruzi growth-2 99 | T cruzi growth-3 inactive | NIH3T3 tox inactive | 3T3 cytotox 2 104
Cc1cccc(S(=O)(=O)N2CCCCN3[C@H](CO)[C@H](c4ccc(-c5ccncc5)cc4)[C@H]3C2)c1	T cruzi growth-1 110.2 (no result: IDH1 R132H inh) | T cruzi growth-2 106.8 | T cruzi growth-3 inactive | NIH3T3 tox inactive | 3T3 cytotox 2 36.5
COc1cccc(NC(=O)Nc2ccc3c(c2)C(=O)N(C)[C@H]2CC[C@H](CC(=O)NCCc4ccccc4)O[C@@H]2CO3)c1	none (no result: IDH1 R132H inh)
O=S(=O)(c1ccccc1)N1CC[C@@H]2[C@H](CO)Nc3ccc(-c4ccccc4F)cc3[C@@H]21	T cruzi growth-1 109 (no result: IDH1 R132H inh) | T cruzi growth-2 inactive | T cruzi growth-3 97 | NIH3T3 tox inactive | 3T3 cytotox 2 52
N#C[C@H]1[C@@H](c2ccc(C3=CCCCC3)cc2)[C@H](CO)N1C(=O)NC1CCCC1	none (no result: IDH1 R132H inh, T cruzi growth-1)
COCc1cn(CC[C@@H]2CC[C@@H](NC(=O)c3ccncc3)[C@H](CO)O2)nn1	none
CCc1cnc(N2[C@@H](C#N)[C@@H](c3ccc(C4=CCCC4)cc3)[C@@H]2CO)s1	T cruzi growth-1 96 (no result: IDH1 R132H inh) | T cruzi growth-2 105 | T cruzi growth-3 inactive | NIH3T3 tox inactive | 3T3 cytotox 2 42
COc1ccc(S(=O)(=O)N(C)C[C@@H]2Oc3ncc(C#Cc4cccc(F)c4)cc3C(=O)N([C@H](C)CO)C[C@@H]2C)cc1	T cruzi growth-1 inconclusive | T cruzi growth-2 106.9 | T cruzi growth-3 inactive | NIH3T3 tox inactive | 3T3 cytotox 2 48.2
COc1cccc(NC(=O)N[C@@H]2CC[C@@H](CC(=O)Nc3ccccc3)O[C@H]2CO)c1	none (no result: T cruzi growth-1)
COc1cccc(S(=O)(=O)N(C)C[C@H]2Oc3cc(C4=CCCC4)ccc3S(=O)(=O)N([C@@H](C)CO)C[C@H]2C)c1	none
OC[C@@H]1[C@@H](c2ccc(/C=C/c3ccccc3)cc2)[C@H]2CN(Cc3cccnc3)CCCCN12	none (no result: IDH1 R132H inh)
O=C(Nc1ccccc1)N1CCCCN2[C@H](CO)[C@@H](c3ccc(-c4ccccc4F)cc3)[C@@H]2C1	none (no result: IDH1 R132H inh)
COc1cccc(S(=O)(=O)N[C@H]2CC[C@H](CCn3cc(-c4ccccc4OC)nn3)O[C@@H]2CO)c1	T cruzi growth-1 inconclusive | T cruzi growth-2 inactive | T cruzi growth-3 inactive | NIH3T3 tox inactive | 3T3 cytotox 2 inactive

Screening results deposited in PubChem by Broad Institute.
